Assay results from ChEMBL document CHEMBL3286247, “Expansion of Antibacterial Spectrum of Muraymycins toward Pseudomonas aeruginosa” (ACS Med Chem Lett, 2014).
Values after ≈ are worked out from the molar mass of the structure shown.

Columns and labels:
Pseudomonas aeruginosa [1] = assay: Antibacterial activity against Pseudomonas aeruginosa YY165 deltamexB mutant assessed as growth inhibition after 20 hrs by microdilution method; assay type: functional; settings: YY165, 20 h
Procedure, shortened: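 Broth microdilution per CLSI in cation-adjusted Mueller–Hinton broth; serial 2-fold compound dilutions inoculated with 5 × 10⁴ CFU per well (0.1 mL), incubated 35 °C for 20 h, then MIC scored. Strain YY165 is a MexB deletion mutant lacking the inner-membrane transporter of the MexAB-OprM efflux system.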

Pseudomonas aeruginosa [2] = assay: Antibacterial activity against Pseudomonas aeruginosa ATCC 27853 assessed as growth inhibition after 20 hrs by microdilution method; assay type: functional; settings: ATCC 27853, 20 h
Procedure, shortened: (§1)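 Broth microdilution per CLSI in cation-adjusted Mueller-Hinton broth, using serial 2-fold compound dilutions. Each strain was inoculated at 5 × 10⁴ CFU per well in 0.1 mL. Plates were incubated at 35 °C for 20 h, and the MIC was then scored.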

[3] = Inhibition of Staphylococcus aureus MraY by fluorescence assay
Procedure, shortened: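 Purified S. aureus MraY was given UDP-MurNAc-dansylpentapeptide as substrate. Formation of dansylated lipid I was followed by fluorescence enhancement (excitation 355 nm, emission 535 nm).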

Pseudomonas aeruginosa [4] = assay: Antibacterial activity against Pseudomonas aeruginosa ATCC 25619 assessed as growth inhibition after 20 hrs by microdilution method; assay type: functional; settings: ATCC 25619, 20 h; procedure, shortened: as §1
Pseudomonas aeruginosa [5] = assay: Antibacterial activity against clinical isolate Pseudomonas aeruginosa SR27156 assessed as growth inhibition after 20 hrs by microdilution method; assay type: functional; settings: SR27156, 20 h; procedure, shortened: as §1
Pseudomonas aeruginosa [6] = assay: Antibacterial activity against Pseudomonas aeruginosa PAO1 assessed as growth inhibition after 20 hrs by microdilution method; assay type: functional; settings: PAO1, 20 h; procedure, shortened: as §1
[7] = Metabolic stability in human liver microsomes assessed as compound remaining at 2 uM after 30 mins incubation by LC-MS/MS analysis
[8] = Metabolic stability in rat liver microsomes assessed as compound remaining at 2 uM after 30 mins incubation by LC-MS/MS analysis
HepG2 = assay: Cytotoxicity against human HepG2 cells; assay type: functional, cell-based

Row | Compound | MIC (Pseudomonas aeruginosa [1]) [µg/mL] | MIC (Pseudomonas aeruginosa [2]) [µg/mL] | IC50 [3] [nM] | MIC (Pseudomonas aeruginosa [4]) [µg/mL] | MIC (Pseudomonas aeruginosa [5]) [µg/mL] | MIC (Pseudomonas aeruginosa [6]) [µg/mL] | remaining at 0.5 h, 2 µM [7] [%] | remaining at 0.5 h, 2 µM [8] [%] | IC50 (HepG2) [µg/mL]
1 | CCCCCCCCCCCCCCC[C@H](N)C(=O)NCCCN[C@H](C(=O)O)[C@H](O[C@@H]1O[C@H](CN)[C@@H](O)[C@H]1O)[C@H]1O[C@@H](n2ccc(=O)[nH]c2=O)[C@H](O)[C@@H]1O | 32 (≈ 41.4 µM) | > 64 | 2.6 | 32 (≈ 41.4 µM) | > 64 | > 64 |  |  | 
2 | CCCCCCCCCCCCCCC[C@H](NC(C)=O)C(=O)NCCCN[C@H](C(=O)O)[C@H](O[C@@H]1O[C@H](CN)[C@@H](O)[C@H]1O)[C@H]1O[C@@H](n2ccc(=O)[nH]c2=O)[C@H](O)[C@@H]1O | 32 (≈ 39.3 µM) | > 64 | 2.7 | 32 (≈ 39.3 µM) | 64 (≈ 78.5 µM) | 64 (≈ 78.5 µM) |  |  | 
3 | CCCCCCCCCCCCCCC[C@H](NC(=O)c1ccccc1)C(=O)NCCCN[C@H](C(=O)O)[C@H](O[C@@H]1O[C@H](CN)[C@@H](O)[C@H]1O)[C@H]1O[C@@H](n2ccc(=O)[nH]c2=O)[C@H](O)[C@@H]1O | > 64 | > 64 | 29.6 | > 64 | > 64 | > 64 |  |  | 
4 | CCCCCCCCCCCCCCC[C@H](NC(=O)c1ccccn1)C(=O)NCCCN[C@H](C(=O)O)[C@H](O[C@@H]1O[C@H](CN)[C@@H](O)[C@H]1O)[C@H]1O[C@@H](n2ccc(=O)[nH]c2=O)[C@H](O)[C@@H]1O | > 64 | > 64 | 6.4 | 64 (≈ 72.9 µM) | > 64 | > 64 |  |  | 
5 | CCCCCCCCCCCCCCC[C@H](NC(=O)c1cccnc1)C(=O)NCCCN[C@H](C(=O)O)[C@H](O[C@@H]1O[C@H](CN)[C@@H](O)[C@H]1O)[C@H]1O[C@@H](n2ccc(=O)[nH]c2=O)[C@H](O)[C@@H]1O | > 64 | > 64 | 9.6 | 64 (≈ 72.9 µM) | > 64 | > 64 |  |  | 
6 | CCCCCCCCCCCCCCC[C@H](NC(=O)c1ccncc1)C(=O)NCCCN[C@H](C(=O)O)[C@H](O[C@@H]1O[C@H](CN)[C@@H](O)[C@H]1O)[C@H]1O[C@@H](n2ccc(=O)[nH]c2=O)[C@H](O)[C@@H]1O | > 64 | > 64 | 8.1 | 64 (≈ 72.9 µM) | > 64 | > 64 |  |  | 
7 | CCCCCCCCCCCCCCC[C@H](NC(=O)c1ccnnc1)C(=O)NCCCN[C@H](C(=O)O)[C@H](O[C@@H]1O[C@H](CN)[C@@H](O)[C@H]1O)[C@H]1O[C@@H](n2ccc(=O)[nH]c2=O)[C@H](O)[C@@H]1O | 64 (≈ 72.8 µM) | > 64 | 13.5 | 64 (≈ 72.8 µM) | > 64 | > 64 |  |  | 
8 | CCCCCCCCCCCCCCC[C@H](NC(=O)c1cnccn1)C(=O)NCCCN[C@H](C(=O)O)[C@H](O[C@@H]1O[C@H](CN)[C@@H](O)[C@H]1O)[C@H]1O[C@@H](n2ccc(=O)[nH]c2=O)[C@H](O)[C@@H]1O | > 64 | > 64 | 33.1 | 64 (≈ 72.8 µM) | > 64 | > 64 |  |  | 
9 | CCCCCCCCCCCCCCC[C@H](NC(=O)c1ccc2ccccc2n1)C(=O)NCCCN[C@H](C(=O)O)[C@H](O[C@@H]1O[C@H](CN)[C@@H](O)[C@H]1O)[C@H]1O[C@@H](n2ccc(=O)[nH]c2=O)[C@H](O)[C@@H]1O | > 64 | > 64 | 105 | > 64 | > 64 | > 64 |  |  | 
10 | N=C(N)NCCCCCC(=O)NCCCCCC(=O)NCCCN[C@H](C(=O)O)[C@H](O[C@@H]1O[C@H](CN)[C@@H](O)[C@H]1O)[C@H]1O[C@@H](n2ccc(=O)[nH]c2=O)[C@H](O)[C@@H]1O | > 64 | > 64 | 1490 | > 64 | > 64 | > 64 |  |  | 
11 | CCCCCCCCC(=O)NCCCCCC(=O)NCCCN[C@H](C(=O)O)[C@H](O[C@@H]1O[C@H](CN)[C@@H](O)[C@H]1O)[C@H]1O[C@@H](n2ccc(=O)[nH]c2=O)[C@H](O)[C@@H]1O | > 64 | > 64 | 97.3 | > 64 | > 64 | > 64 |  |  | 
12 | CC(C)CCCC(=O)N[C@@H](CCCNC(=N)N)C(=O)NCCCN[C@H](C(=O)O)[C@H](O[C@@H]1O[C@H](CN)[C@@H](O)[C@H]1O)[C@H]1O[C@@H](n2ccc(=O)[nH]c2=O)[C@H](O)[C@@H]1O | > 64 | > 64 | 225 | > 64 | > 64 | > 64 |  |  | 
13 | CCCCCCCCCCC(=O)N[C@@H](CCCNC(=N)N)C(=O)NCCCN[C@H](C(=O)O)[C@H](O[C@@H]1O[C@H](CN)[C@@H](O)[C@H]1O)[C@H]1O[C@@H](n2ccc(=O)[nH]c2=O)[C@H](O)[C@@H]1O | > 64 | > 64 | 9.8 | 32 (≈ 38.6 µM) | > 64 | > 64 |  |  | 
14 | CCCCCCCCCCCCCC(=O)N[C@@H](CCCNC(=N)N)C(=O)NCCCN[C@H](C(=O)O)[C@H](O[C@@H]1O[C@H](CN)[C@@H](O)[C@H]1O)[C@H]1O[C@@H](n2ccc(=O)[nH]c2=O)[C@H](O)[C@@H]1O | 16 (≈ 18.3 µM) | 32 (≈ 36.7 µM) | 2.1 | 16 (≈ 18.3 µM) | 16 (≈ 18.3 µM) | 32 (≈ 36.7 µM) |  |  | 
15 | CCCCCCCCCCCCCCCCC(=O)N[C@@H](CCCNC(=N)N)C(=O)NCCCN[C@H](C(=O)O)[C@H](O[C@@H]1O[C@H](CN)[C@@H](O)[C@H]1O)[C@H]1O[C@@H](n2ccc(=O)[nH]c2=O)[C@H](O)[C@@H]1O | 8 (≈ 8.75 µM) | 32 (≈ 35 µM) | 1.6 | 16 (≈ 17.5 µM) | 16 (≈ 17.5 µM) | 16 (≈ 17.5 µM) | 89.5 | 81.1 | 
16 | CCCCCCCCCCCCCCCCNC(=O)[C@@H](NCCCNC(=O)[C@@H](N)CCCNC(=N)N)[C@H](O[C@@H]1O[C@H](CN)[C@@H](O)[C@H]1O)[C@H]1O[C@@H](n2ccc(=O)[nH]c2=O)[C@H](O)[C@@H]1O | 16 (≈ 18.1 µM) | 16 (≈ 18.1 µM) | 12.2 | 16 (≈ 18.1 µM) | 16 (≈ 18.1 µM) | 32 (≈ 36.2 µM) |  |  | 
17 | CCCCCCCCCCCCCCCCC(=O)N[C@@H](CCCNC(=N)N)C(=O)NCCCN[C@H](C(=O)NCCCCNC(=N)N)[C@H](O[C@@H]1O[C@H](CN)[C@@H](O)[C@H]1O)[C@H]1O[C@@H](n2ccc(=O)[nH]c2=O)[C@H](O)[C@@H]1O | 4 (≈ 3.9 µM) | 8 (≈ 7.8 µM) | 0.6 | 8 (≈ 7.8 µM) | 8 (≈ 7.8 µM) | 4 (≈ 3.9 µM) | 86.9 | 69.8 | 34 (≈ 33.1 µM)
18 | CC(C)C[C@H](NC(=O)[C@@H](NC(=O)N[C@H](C(=O)O)C(C)C)[C@@H]1CCNC(=N)N1)C(=O)NCCCN[C@H](C(=O)O)[C@H](O[C@@H]1O[C@H](CN)[C@@H](O)[C@H]1O)[C@H]1O[C@@H](n2ccc(=O)[nH]c2=O)[C@H](O)[C@@H]1O [MURAMYCIN D2] | 64 (≈ 69.9 µM) | > 64 | 2.8 | 64 (≈ 69.9 µM) | 32 (≈ 34.9 µM) | > 64 |  |  | 
